Measurements from ChEMBL document CHEMBL1275556, “High prevalence of plasmid-mediated quinolone resistance genes qnr and aac(6')-Ib-cr in clinical isolates of Enterobacteriaceae from nine teaching hospitals in China” (2008).
In brackets after ≈: the same amount, converted by molar mass.

Legend:
Escherichia coli [1] = experiment: Antimicrobial activity against aac(6')-Ib-cr-negative Escherichia coli PU12T harboring wild-type GyrA, GyrB, ParC and qnrS genes by agar dilution method; assay type: functional
Outline: (§1)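 MICs were determined by the CLSI agar dilution method (M7-A7) and interpreted against CLSI M100-S17 breakpoints.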

Citrobacter freundii [2] = experiment: Antimicrobial activity against aac(6')-Ib-cr-positive Citrobacter freundii PU55 harboring GyrA T83I, ParC S80I mutant, wild-type GyrB, qnrA genes by agar dilution method; assay type: functional; outline: as §1
Enterobacter cloacae [3] = experiment: Antimicrobial activity against aac(6')-Ib-cr-negative Enterobacter cloacae SH39 harboring GyrA S83I, ParC S80I mutant, wild-type GyrB and qnrA genes by agar dilution method; assay type: functional
Enterobacter cloacae [4] = experiment: Antimicrobial activity against aac(6')-Ib-cr-negative Enterobacter cloacae SH39T harboring qnrA gene by agar dilution method; assay type: functional
Klebsiella pneumoniae [5] = experiment: Antimicrobial activity against aac(6')-Ib-cr-negative Klebsiella pneumoniae SY22 harboring GyrA S83I, ParC S80I mutant, wild-type GyrB and qnrS genes by agar dilution method; assay type: functional; outline: as §1
Klebsiella pneumoniae [6] = experiment: Antimicrobial activity against aac(6')-Ib-cr-negative Klebsiella pneumoniae SY22T harboring qnrS gene by agar dilution method; assay type: functional; outline: as §1
Klebsiella pneumoniae [7] = experiment: Antimicrobial activity against aac(6')-Ib-cr-positive Klebsiella pneumoniae SY26 harboring GyrA S83I, ParC S80I mutant, wild-type GyrB and qnrB genes by agar dilution method; assay type: functional
Outline: (§2)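 MICs were determined on clinical isolates by CLSI agar dilution (M7-A7) and interpreted against CLSI M100-S17 breakpoints.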

Klebsiella pneumoniae [8] = experiment: Antimicrobial activity against aac(6')-Ib-cr-positive Klebsiella pneumoniae SY26T harboring wild-type GyrA, ParC, GyrB and qnrB genes by agar dilution method; assay type: functional
Outline: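 Transconjugants were made by conjugating a qnr/aac(6')-Ib-cr donor with azide-resistant E. coli J53. MICs were read by CLSI agar dilution (M7-A7) and interpreted per M100-S17.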

Citrobacter freundii [9] = experiment: Antimicrobial activity against aac(6')-Ib-cr-positive Citrobacter freundii TJ15 harboring GyrA T83I, ParC S80I mutant, wild-type GyrB, qnrB genes by agar dilution method; assay type: functional; outline: as §1
Citrobacter freundii [10] = experiment: Antimicrobial activity against aac(6')-Ib-cr-positive Citrobacter freundii TJ15T harboring wild-type GyrA, ParC, GyrB genes by agar dilution method; assay type: functional; outline: as §1
Enterobacter cloacae [11] = experiment: Antimicrobial activity against aac(6')-Ib-cr-negative Enterobacter cloacae WH42 harboring wild-type GyrA, ParC, GyrB and qnrA genes by agar dilution method; assay type: functional
Enterobacter cloacae [12] = experiment: Antimicrobial activity against aac(6')-Ib-cr-negative Enterobacter cloacae WH42T harboring qnrA gene by agar dilution method; assay type: functional
Klebsiella pneumoniae [13] = experiment: Antimicrobial activity against aac(6')-Ib-cr-positive Klebsiella pneumoniae WH99 harboring wild-type GyrA, ParC, GyrB and qnrB genes by agar dilution method; assay type: functional; outline: as §2
Klebsiella pneumoniae [14] = experiment: Antimicrobial activity against aac(6')-Ib-cr-positive Klebsiella pneumoniae WH99T harboring qnrB gene by agar dilution method; assay type: functional
Outline: (§3)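 Transconjugants were made by conjugating a qnr/aac(6')-Ib-cr donor with azide-resistant E. coli J53. Selection used Trypticase soy agar with sodium azide 150 µg/ml and sulfamethoxazole 180 µg/ml. […] MICs were read by CLSI agar dilution (M7-A7) and interpreted per M100-S17.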

Escherichia coli [15] = experiment: Antimicrobial activity against aac(6')-Ib-cr-negative Escherichia coli PU12 harboring GyrA S83L mutant, wild-type GyrB, ParC and qnrS genes by agar dilution method; assay type: functional; outline: as §1
Escherichia coli [16] = experiment: Antimicrobial activity against aac(6')-Ib-cr-positive Escherichia coli FJ3 harboring GyrA S83L, ParC S80R mutant, wild-type GyrB and qnrB genes by agar dilution method; assay type: functional; outline: as §1
Enterobacter cloacae [17] = experiment: Antimicrobial activity against aac(6')-Ib-cr-negative Enterobacter cloacae FJ61 harboring GyrA S83I, GyrA D87A, ParC S80I mutant, wild-type GyrB and qnrS genes by agar dilution method; assay type: functional
Enterobacter cloacae [18] = experiment: Antimicrobial activity against aac(6')-Ib-cr-negative Enterobacter cloacae FJ61T harboring qnrS gene by agar dilution method; assay type: functional
Enterobacter cloacae [19] = experiment: Antimicrobial activity against aac(6')-Ib-cr-positive Enterobacter cloacae FJ63 harboring GyrA S83I, GyrA D87A, ParC S80I mutant, wild-type GyrB and qnrS genes by agar dilution method; assay type: functional
Enterobacter cloacae [20] = experiment: Antimicrobial activity against aac(6')-Ib-cr-positive Enterobacter cloacae FJ63T harboring qnrS gene by agar dilution method; assay type: functional
Enterobacter cloacae [21] = experiment: Antimicrobial activity against aac(6')-Ib-cr-negative Enterobacter cloacae FJ67 harboring […] and qnrS genes by agar dilution method; assay type: functional
Enterobacter cloacae [22] = experiment: Antimicrobial activity against aac(6')-Ib-cr-negative Enterobacter cloacae FJ67T harboring qnrS gene by agar dilution method; assay type: functional
Klebsiella pneumoniae [23] = experiment: Antimicrobial activity against aac(6')-Ib-cr-positive Klebsiella pneumoniae GZ40 harboring GyrA S83I, ParC S80I mutant, wild-type GyrB and qnrB genes by agar dilution method; assay type: functional; outline: as §1
Enterobacter cloacae [24] = experiment: Antimicrobial activity against aac(6')-Ib-cr-negative Enterobacter cloacae GZ47 harboring qnrB and qnrS genes by agar dilution method; assay type: functional
Enterobacter cloacae [25] = experiment: Antimicrobial activity against aac(6')-Ib-cr-negative Enterobacter cloacae GZ47T harboring qnrB gene by agar dilution method; assay type: functional
Enterobacter cloacae [26] = experiment: Antimicrobial activity against aac(6')-Ib-cr-negative Enterobacter cloacae GZ51 harboring qnrA gene by agar dilution method; assay type: functional
Enterobacter cloacae [27] = experiment: Antimicrobial activity against aac(6')-Ib-cr-negative Enterobacter cloacae GZ51T harboring qnrA gene by agar dilution method; assay type: functional
Citrobacter freundii [28] = experiment: Antimicrobial activity against aac(6')-Ib-cr-positive Citrobacter freundii JN1 harboring GyrA T83I, ParC S80I mutant, wild-type GyrB and qnrA genes by agar dilution method; assay type: functional; outline: as §1
Citrobacter freundii [29] = experiment: Antimicrobial activity against aac(6')-Ib-cr-positive Citrobacter freundii JN1T by agar dilution method; assay type: functional; outline: as §1
Klebsiella pneumoniae [30] = experiment: Antimicrobial activity against aac(6')-Ib-cr-positive Klebsiella pneumoniae JN132 harboring GyrA S83I, ParC S80I mutant, wild-type GyrB and qnrB genes by agar dilution method; assay type: functional; outline: as §2
Klebsiella pneumoniae [31] = experiment: Antimicrobial activity against aac(6')-Ib-cr-positive Klebsiella pneumoniae JN132T harboring qnrB gene by agar dilution method; assay type: functional; outline: as §3
Klebsiella pneumoniae [32] = experiment: Antimicrobial activity against aac(6')-Ib-cr-positive Klebsiella pneumoniae JN41 harboring GyrA S83I, ParC S80I mutant, wild-type GyrB and qnrB genes by agar dilution method; assay type: functional; outline: as §2
Klebsiella pneumoniae [33] = experiment: Antimicrobial activity against aac(6')-Ib-cr-positive Klebsiella pneumoniae JN41T harboring qnrB gene by agar dilution method; assay type: functional; outline: as §3
Citrobacter freundii [34] = experiment: Antimicrobial activity against aac(6')-Ib-cr-negative Citrobacter freundii JN64 harboring GyrA T83I, wild-type ParC, GyrB and qnrA genes by agar dilution method; assay type: functional; outline: as §1
Citrobacter freundii [35] = experiment: Antimicrobial activity against aac(6')-Ib-cr-negative Citrobacter freundii JN64T harboring qnrA gene by agar dilution method; assay type: functional; outline: as §1
Citrobacter freundii [36] = experiment: Antimicrobial activity against aac(6')-Ib-cr-positive Citrobacter freundii JS33 harboring GyrA T83I mutant, wild-type ParC, GyrB, qnrA and qnrB genes by agar dilution method; assay type: functional; outline: as §1
Citrobacter freundii [37] = experiment: Antimicrobial activity against aac(6')-Ib-cr-positive Citrobacter freundii JS33T harboring qnrA gene by agar dilution method; assay type: functional; outline: as §1
Escherichia coli [38] = experiment: Antimicrobial activity against aac(6')-Ib-cr-positive Escherichia coli FJ3T harboring wild-type GyrA, ParC, GyrB and qnrB genes by agar dilution method
Citrobacter freundii [39] = experiment: Antimicrobial activity against aac(6')-Ib-cr-positive Citrobacter freundii PU55T harboring wild-type GyrA, ParC, GyrB and qnrA genes by agar dilution method
Klebsiella pneumoniae [40] = experiment: Antimicrobial activity against aac(6')-Ib-cr-positive Klebsiella pneumoniae GZ40T harboring qnrB gene by agar dilution method

Compound	MIC (Escherichia coli [1]) [µg/mL]	MIC (Citrobacter freundii [2]) [µg/mL]	MIC (Klebsiella pneumoniae [5]) [µg/mL]	MIC (Klebsiella pneumoniae [6]) [µg/mL]	MIC (Klebsiella pneumoniae [7]) [µg/mL]	MIC (Klebsiella pneumoniae [8]) [µg/mL]	MIC (Citrobacter freundii [9]) [µg/mL]	MIC (Klebsiella pneumoniae [13]) [µg/mL]	MIC (Klebsiella pneumoniae [14]) [µg/mL]	MIC (Escherichia coli [15]) [µg/mL]	MIC (Escherichia coli [16]) [µg/mL]	MIC (Klebsiella pneumoniae [23]) [µg/mL]	MIC (Citrobacter freundii [28]) [µg/mL]	MIC (Citrobacter freundii [29]) [µg/mL]	MIC (Klebsiella pneumoniae [30]) [µg/mL]	MIC (Klebsiella pneumoniae [31]) [µg/mL]	MIC (Klebsiella pneumoniae [32]) [µg/mL]	MIC (Klebsiella pneumoniae [33]) [µg/mL]	MIC (Citrobacter freundii [34]) [µg/mL]	MIC (Citrobacter freundii [36]) [µg/mL]	also measured
GENTAMICIN	1	1	128	32	> 256	> 256	256	128	128	2	128	1	1	1	> 256	> 256	1	1	> 256	64	MIC (Enterobacter cloacae [3]): 8 µg/mL; MIC (Enterobacter cloacae [4]): 4 µg/mL; MIC (Citrobacter freundii [10]): 1 µg/mL; MIC (Enterobacter cloacae [11]): 16 µg/mL; MIC (Enterobacter cloacae [12]): 8 µg/mL; MIC (Enterobacter cloacae [17]): 128 µg/mL; MIC (Enterobacter cloacae [18]): 1 µg/mL; MIC (Enterobacter cloacae [19]): > 256 µg/mL; MIC (Enterobacter cloacae [20]): > 256 µg/mL; MIC (Enterobacter cloacae [21]): 2 µg/mL; MIC (Enterobacter cloacae [22]): 1 µg/mL; MIC (Enterobacter cloacae [24]): 256 µg/mL; MIC (Enterobacter cloacae [25]): 128 µg/mL; MIC (Enterobacter cloacae [26]): > 256 µg/mL; MIC (Enterobacter cloacae [27]): > 256 µg/mL; MIC (Citrobacter freundii [35]): > 256 µg/mL; MIC (Citrobacter freundii [37]): 16 µg/mL
CO/N=C(\C(=O)N[C@@H]1C(=O)N2C(C(=O)[O-])=C(C[N+]3(C)CCCC3)CS[C@H]12)c1csc(N)n1	2 (≈ 4.16 µM)	1 (≈ 2.08 µM)	1 (≈ 2.08 µM)	–	0.5 (≈ 1.04 µM)	–	–	2 (≈ 4.16 µM)	1 (≈ 2.08 µM)	2 (≈ 4.16 µM)	8 (≈ 16.6 µM)	–	–	1 (≈ 2.08 µM)	2 (≈ 4.16 µM)	2 (≈ 4.16 µM)	2 (≈ 4.16 µM)	1 (≈ 2.08 µM)	–	0.25 (≈ 0.52 µM)	MIC (Escherichia coli [38]): 4 µg/mL (≈ 8.32 µM); MIC (Citrobacter freundii [35]): 4 µg/mL (≈ 8.32 µM)
O=C(O)c1cn(C2CC2)c2cc(N3CCNCC3)c(F)cc2c1=O [CIPROFLOXACIN]	–	> 32	> 32	0.5 (≈ 1.51 µM)	> 32	0.5 (≈ 1.51 µM)	16 (≈ 48.3 µM)	2 (≈ 6.04 µM)	1 (≈ 3.02 µM)	–	–	> 32	> 32	1 (≈ 3.02 µM)	> 32	1 (≈ 3.02 µM)	> 32	0.5 (≈ 1.51 µM)	8 (≈ 24.1 µM)	4 (≈ 12.1 µM)	MIC (Citrobacter freundii [39]): 1 µg/mL (≈ 3.02 µM); MIC (Klebsiella pneumoniae [40]): 1 µg/mL (≈ 3.02 µM); MIC (Citrobacter freundii [37]): 0.5 µg/mL (≈ 1.51 µM)
